Columns and labels:
[1] = biological target: T1, Prostaglandin G/H synthase 1 (Ovis aries, UniProt P05979); test: Inhibition of ovine COX-1 by EIA method
T1 sequence (P05979 whole entry): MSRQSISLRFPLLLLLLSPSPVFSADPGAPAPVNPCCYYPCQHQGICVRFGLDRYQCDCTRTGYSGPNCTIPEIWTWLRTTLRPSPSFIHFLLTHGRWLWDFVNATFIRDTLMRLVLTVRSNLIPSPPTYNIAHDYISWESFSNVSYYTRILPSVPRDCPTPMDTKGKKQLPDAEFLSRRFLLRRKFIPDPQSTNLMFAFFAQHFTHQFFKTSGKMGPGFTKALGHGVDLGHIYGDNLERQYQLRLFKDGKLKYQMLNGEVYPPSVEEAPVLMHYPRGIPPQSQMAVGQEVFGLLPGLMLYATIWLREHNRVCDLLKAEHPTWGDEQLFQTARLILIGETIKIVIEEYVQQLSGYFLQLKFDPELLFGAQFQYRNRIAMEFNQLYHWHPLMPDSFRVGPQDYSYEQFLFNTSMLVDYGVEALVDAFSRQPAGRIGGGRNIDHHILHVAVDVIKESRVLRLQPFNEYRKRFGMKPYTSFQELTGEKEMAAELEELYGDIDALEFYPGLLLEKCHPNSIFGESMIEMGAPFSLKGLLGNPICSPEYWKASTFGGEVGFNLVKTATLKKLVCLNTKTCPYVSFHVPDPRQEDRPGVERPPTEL

UO-31 = test: Antiproliferative against human UO31 cells incubated for 24 hrs by MTT assay; type: functional, cell-based; settings: UO-31, 24 h
Procedure, shortened: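 UO-31 cells from ATCC, grown in DMEM with 10% FBS, 10 ug/mL insulin and 1% penicillin-streptomycin. Seeded at 1.2–1.8 × 10,000 cells/well with test compound for 24 h. MTT read-out: crystals dissolved in acidified isopropanol, absorbance at 570 nm.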

[2] = biological target: Epidermal growth factor receptor (Homo sapiens, UniProt P00533); test: Inhibition of recombinant human GST-tagged EGFR catalytic domain (668 to 1210 residues) expressed in baculovirus expression system using TK-biotin peptide as substrate measured after 10 mins by HTRF assay
Chain of Epidermal growth factor receptor (P00533 whole entry, the tested form may be a part): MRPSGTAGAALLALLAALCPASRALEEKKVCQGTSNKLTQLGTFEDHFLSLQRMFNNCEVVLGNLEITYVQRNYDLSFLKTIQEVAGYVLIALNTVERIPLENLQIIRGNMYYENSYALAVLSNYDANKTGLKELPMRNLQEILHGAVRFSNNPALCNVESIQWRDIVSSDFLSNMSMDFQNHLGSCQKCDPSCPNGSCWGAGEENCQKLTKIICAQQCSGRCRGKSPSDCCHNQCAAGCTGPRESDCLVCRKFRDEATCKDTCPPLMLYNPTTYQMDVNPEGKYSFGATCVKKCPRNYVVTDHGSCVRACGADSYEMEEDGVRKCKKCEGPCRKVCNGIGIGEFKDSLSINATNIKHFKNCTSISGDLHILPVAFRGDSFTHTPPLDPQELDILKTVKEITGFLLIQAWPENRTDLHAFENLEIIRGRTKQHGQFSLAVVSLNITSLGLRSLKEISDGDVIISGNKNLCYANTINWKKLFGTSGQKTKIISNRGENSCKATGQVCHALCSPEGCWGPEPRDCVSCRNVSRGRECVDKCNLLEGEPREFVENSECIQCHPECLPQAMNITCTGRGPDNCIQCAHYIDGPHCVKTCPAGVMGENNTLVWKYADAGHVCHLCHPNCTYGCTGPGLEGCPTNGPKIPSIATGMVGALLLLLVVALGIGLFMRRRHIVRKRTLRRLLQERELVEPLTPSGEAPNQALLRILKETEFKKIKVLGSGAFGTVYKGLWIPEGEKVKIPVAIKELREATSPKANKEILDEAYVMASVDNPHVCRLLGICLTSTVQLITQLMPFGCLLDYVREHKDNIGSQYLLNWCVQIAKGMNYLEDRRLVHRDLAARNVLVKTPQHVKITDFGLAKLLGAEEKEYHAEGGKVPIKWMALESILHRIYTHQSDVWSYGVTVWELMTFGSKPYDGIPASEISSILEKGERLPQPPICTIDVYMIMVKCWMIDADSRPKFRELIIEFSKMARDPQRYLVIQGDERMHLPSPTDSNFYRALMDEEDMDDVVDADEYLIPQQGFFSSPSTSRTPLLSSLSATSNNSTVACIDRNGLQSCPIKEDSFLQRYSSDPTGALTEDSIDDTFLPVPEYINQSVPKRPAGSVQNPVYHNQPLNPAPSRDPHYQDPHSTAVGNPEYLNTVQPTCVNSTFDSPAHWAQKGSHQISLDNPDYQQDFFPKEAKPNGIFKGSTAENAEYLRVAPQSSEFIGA

Structure (SMILES) | IC50 [1] [µM] | IC50 (UO-31) [nM] | IC50 [2] [nM]
Clc1ccc(/C=N/c2nnc(-c3ccccc3)o2)cc1 | 11.4 |  | 
Clc1ccc(/C=N/c2nnc(-c3cccnc3)o2)cc1 | 10.5 | 13.6 | 1130
Clc1ccc(/C=N/Nc2nnc(-c3ccncc3)o2)cc1 | 8.69 |  | 
Brc1ccc(-c2nnc(CSc3nnc(-c4ccncc4)o3)o2)cc1 | 4.17 | 83.5 | 
N#CCC(=O)Nc1nnc(-c2cccnc2)o1 | 13.1 |  | 
C(=N\Nc1nnc(-c2ccncc2)o1)/c1ccccc1 | 10.6 |  | 
COc1cccc2c1C(=O)c1c(O)c3c(c(O)c1C2=O)C[C@@](O)(C(=O)CO)C[C@@H]3O[C@H]1C[C@H](N)[C@H](O)[C@H](C)O1 [DOXORUBICIN] |  | 7.45 | 
O=[N+]([O-])c1ccc(/C=N/Nc2nnc(-c3ccncc3)o2)cc1 | 9.87 | 8.6 | 412
O=C(Nc1ccccc1)Nc1nnc(-c2cccnc2)o1 | 9.37 | 5.76 | 
Clc1ccc(-c2nnc(/N=C/c3ccccc3)o2)cc1 | 7.54 |  | 
O=C(Nc1ccccc1)Nc1nnc(-c2ccccc2)o1 | 6.87 | 33.2 | 
CCO/C=N/c1nnc(-c2ccc(Cl)cc2)o1 | 15.4 | 52.7 | 
CCO/C=N/c1nnc(-c2ccccc2)o1 | 14.2 |  | 
Oc1ccc(-c2nnc(CSc3nnc(-c4ccncc4)o3)o2)cc1 | 7.96 |  | 
N#CCC(=O)Nc1nnc(-c2ccc(Cl)cc2)o1 | 13.7 |  | 
CCO/C=N/c1nnc(-c2cccnc2)o1 | 12.7 | 310 | 
O=C(Nc1ccccc1)Nc1nnc(-c2ccc(Cl)cc2)o1 | 10.9 |  | 
O=[N+]([O-])c1ccc(/C=N/c2nnc(-c3cccnc3)o2)cc1 | 8.29 |  | 
Clc1ccc(-c2nnc(CSc3nnc(-c4ccncc4)o3)o2)cc1 | 6.84 |  | 
Clc1ccc(/C=N/c2nnc(-c3ccc(Cl)cc3)o2)cc1 | 5.39 | 29.6 | 
O=[N+]([O-])c1ccc(/C=N/c2nnc(-c3ccc(Cl)cc3)o2)cc1 | 12 |  | 
Brc1ccc(/C=N/Nc2nnc(-c3ccncc3)o2)cc1 | 5.71 |  | 
O=[N+]([O-])c1ccc(/C=N/c2nnc(-c3ccccc3)o2)cc1 | 9.81 |  | 
O=C(CSc1nnc(-c2ccncc2)o1)N/N=C/c1ccc([N+](=O)[O-])cc1 | 4.49 |  | 
O=C(CSc1nnc(-c2ccncc2)o1)N/N=C/c1ccc(Cl)cc1 | 6.78 |  | 

From ChEMBL document CHEMBL4311968, “New oxadiazoles with selective-COX-2 and EGFR dual inhibitory activity: Design, synthesis, cytotoxicity evaluation and in silico studies” (Eur J Med Chem, 2019)
